Results as given in the EternaBench riboswitch data.

Tested on: MS2 coat protein
Assay: apparent Kd, MS2 coat protein; higher = weaker binding; RNA-MaP array; FMN 200 µM where present
Summary of the method: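 Designs were transcribed by stalled E. coli RNA polymerase on Illumina sequencing-chip clusters. They were titrated with SNAP-549-labelled MS2 coat protein from 0.7 or 1.5 nM, doubling to 3 µM, in 100 mM Tris-HCl pH 7.5, 80 mM KCl, 4 mM MgCl2, BSA, DTT, yeast tRNA and Tween-20, without and then with constant ligand. The apparent Kd is the median of filtered per-cluster fits after normalisation of green signal to red-channel RNA signal and control-cluster median Fmax.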

[1] = designed as: ON switch for flavin mononucleotide, no ligand
[2] = ligand present: flavin mononucleotide, designed as: ON switch for flavin mononucleotide
[3] = designed as: OFF switch for flavin mononucleotide, no ligand
[4] = ligand present: flavin mononucleotide, designed as: OFF switch for flavin mononucleotide

Row | Sequence | apparent Kd [1] [nM] | apparent Kd [2] [nM] | apparent Kd [3] [nM] | apparent Kd [4] [nM]
1 | AAGAAAGAAACGCAGGAUAUGCAAAACAAAACAUGAGGAUCACCCAUGUCUUACUUACAAACAAAGCAGAAGGGCGAAAGAAAGAA | 20.1 | 13.2 |  | 
2 | AAUAUAAAGCAGAAGGCCUUAUUACAUGAGGAUCACCCAUGUAAUCGUGGGAGGAUAUGCAUGAUACAACUACGUAUCGUAGCA | 9.33 | 5.19 |  | 
3 | GUAGAGUCAGGAUAUACGAAUAGAUCGAAAGAUCAAUCCAUACAUGAGGAUCACCCAUGUAGAAGGGACUCUAC |  |  | 19.3 | 22.7
4 | AAGAUGCGGGUAGGAUAUGGAGAGAAAGAAAGACCAGAAGGACUGGUCACACAACAUGAGGAUCACCCAUGUGUGUGUUGCGAA |  |  | 11.8 | 8.91
5 | UUUAUGUAGGAGAAGGAGGACUUCAUGAGGAUCACCCAUGUGUUAGGACUUAGGAUAUUUGACGACAUGAGGAUCACCCAUGUG | 64.3 | 56.5 |  | 
6 | UACGUACAGAAGAACUCCGGAUCUAGAAGGGACAUGAGGAUCACCCAUGUACCGUUGAUUGCUUGUCAGGAUAUAGACCCGGCC |  |  | 6.07 | 14.2
7 | UUUAUUUCGGCAGGAUAUACAUGUAUAUAUAUUUCUUUAUAUCUUAUUACAUGAGGAUCACCCAUGUAGAAGGGCCUUCUUCUC |  |  | 55.1 | 49.2
8 | GUUAUUUAUGUAGGAUAUGCGAGGCGAGCCUGAGCAGAAGGACAUGAGGAUCACCCAUGUAUUGCGGUUUGUGUUCAGAUCGCU |  |  | 17.9 | 25.6
9 | AAUUUAAAGGGAGGAUAUACAUGAGGAUCACCCAUGUAAUAAUAUGAUAUUUUUUUUGUAUGAGUGUAGAAGGCCCAAAUAAAA |  |  | 51.6 | 61
10 | UCGGCGCGAGGAUAUGCGGCUUGUGCUUCGGGCCCUCGCGUACAUGAGGAUCACCCAUGUAGAAGGCGCGCCGC |  |  | 120 | 91.7
11 | AAUUGUUUCUGAGGAUAUCAGUAGUAUGCUUUUUGAGAAGGCAGUACAUGAGGAUCACCCAUGUUGUGGUUUGAUAGAAUGAUA | 193 | 182 |  | 
12 | AAUACUACAGGAUAUACAUGGGUGAUCCUCAUGUCCCUUCUACAUGAGGAUCACCCAUGUAGAAGGGUAGUACA |  |  | 13.4 | 8.3
13 | AAAUCACAUGAGGAUCACCCAUGUGAGGAUAUGAUACUAUGUACUUCGGUACAUAGUAUCAGAAGGCAUGUGGA |  |  | 32 | 36.8
14 | AAAGUUGGUAGGCCCUCGGAACAUGAGGAUCACCCAUGUAAGGAGGAUAUGCCCGGUACCCGCUGGCAGAAGGCCUUAUAAGAC |  |  | 6.74 | 42.5
15 | UGAUAGGACAGAGGAUAUACGUAUAAUUCCUUCAACAUGAGGAUCACCCAUGUAGAAGGCUGUCCUAUCUAAGUCGGAAACGAC |  |  | 4.81 | 5.33
16 | CGCUAAGAUGGGUCUAAUGGACCAUAGGAUAUGCUUGUACAUGAGGAUCACCCAUGUAAUAUUGUGCAGAAGGGUGGAUUUGCG | 26.4 | 19.6 |  | 
17 | ACCCGCAGCCGUCAGGAUAUGUUCGCGUCAACAUGAGGAUCACCCAUGUGUGACAAGAAGUACACGCAGAAGGGAUCAAUGCGGG | 16.4 | 18.3 |  | 
18 | AAUAUAAGAGCUGGAAAUCUCAAAACAUGAGGAUCACCCAUGUAGGAUAUCAGCACGAUAAGUGCUGAGAAGGACAUCCAGCUC |  |  | 16 | 18.1
19 | GCAGCACUGUUUUACAUGAGGAUCACCCAUGUCGAUUGUUAUGAGGAUAUGCAUCGUAUGAAGAUGCAGAAGGCAUUGUGCUGC | 8.32 | 5.48 |  | 
20 | GGUGGACAUGAGGAUCACCCAUGUGAGGAUAUCGGCUAUCUUAUCGCUGUCGGUUGCUCGAGAAGGCACAUUGU |  |  | 76.7 | 195
21 | ACUGCAUAGGCAGGAUAUGCAAUAAUUCGAAUAAAAUAUAACGAAUUAACAUGAGGAUCACCCAUGUAGAAGGGCCUGUGCAGU |  |  | 6.46 | 5.46

Row | Sequence | apparent Kd [1] [nM] | apparent Kd [2] [nM] | apparent Kd [3] [nM] | apparent Kd [4] [nM]
22 | AAAUUAAGAAGAGGAUAUUGACAUGAGGAUCACCCAUGUAUUUGGGAAUGUUUACUGAAUUCUUACAAGAAGGUUUACGAACUU |  |  | 157 | 99.7
23 | UGGGUAAAUGUAGGAUAUUUAUAUUAAUAGUAUGGAGAAGGACAUGAGGAUCACCCAUGUACAGGGAAUUACCCAUUUCCUCUC |  |  | 1010 | 1100
24 | CCGUUACAUGAGGAUCACCCAUGUGAGGAUAUCGGGAUGACUGGCAGCGUGCGGGACACGAGAAGGCACUGGGC |  |  | 55.5 | 65.1
25 | GUGUAGUCAGGAUAUACAUAGGAAGAGAAGAGAAGAGAAGGACAUGAGGAUCACCCAUGUAGAAGGGACAGUGU |  |  | 46.7 | 40.9
26 | GAGCGAAAGCUCAAUGUCGAUAGCAGAAGGACAUGUAAAACCAUGAAAACAUGAGGAUCACCCAUGUAGGAUAUGCUAUCGACU |  |  | 9.7 | 95.8
27 | AUUAUACAUGAGGAUCACCCAUGUUUUGGUGGGUCAGGAUAUAAAUUGAAUGAGUUUUAGUUAGAAGGGACAUUUA | 56.5 | 42.9 |  | 
28 | GGAUUACAUGAGGAUCACCCAUGUGAGGAUAUCGAUGUCCUCAGUGGAGUGCGGGACUCGAGAAGGCACUUGGA |  |  | 172 | 169
29 | UCAUCAACGGGCGGGUCGGUUGGACAUGAGGAUCACCCAUGUAGAAGGACCGGUGGACUCCGGCGGUAGGAUAUACAUAUGGUG |  |  | 29.2 | 36.7
30 | GCAUUGUAAGGAUAUACGUGCAAAGUUUUCGCUGUAAGUCGACAUGAGGAUCACCCAUGUAGAAGGUAUAUGGU |  |  | 24 | 24.1
31 | AUGAGGGAAGUAGGAUAUGAUCAAGACAUGAGGAUCACCCAUGUAAUGAGGGUGUGUGUCUUUGUUCAGAAGGACUUGUGUCAA |  |  | 46.4 | 52.6
32 | AGAAAGGUAGGAUAUACGAAAAAAAAGGGUAGAAAAAAAACACAUGAGGAUCACCCAUGUAGAAGGACCAAAGA |  |  | 28.9 | 96.6
33 | GCCGUUAAAGGAUAUACAUGAGGAUCACCCAUGUCGGUAUAAAAUUUACCGCCUCCCUGUAGAAGGUUAAGGCA |  |  | 15.6 | 19.8
34 | GGUGGACAUGAGGAUCACCCAUGUGAGGAUAUCGGCUGGUACGUGUUGGCUGGCUUCUCGAGAAGGCACAUAGU |  |  | 64.7 | 75.4
35 | UUAUUUUAAUGAGGAUAUAUACAACAUGAGGAUCACCCAUGUACCCAUGUAGUAGAAGGCAUAAUUUUUGAUAAUAACAUAACU | 49.5 | 31.6 |  | 
36 | CGCUAUGACAUAGGAUAUUGAUACAUGAGGAUCACCCAUGUCAACCAUGAAGCUCGAAUUGUUGACAAGAAGGAUGUGGUAGCG | 157 | 72.9 |  | 
37 | AUAAAUAUAGCGAUAUGAUCGAGAGAUCAUGUCGCUAAUAUUAGAAGGACAUGAGGAUCACCCAUGUAGGAUAUGGGAGUAUAA | 107 | 55.1 |  | 
38 | UGGCCGAAGUUAGGAUAUUGGUUAGGGACGGACUAAGAAGGAGCACAUACAUGAGGAUCACCCAUGUUAGAAGAAGAUCCUCCA |  |  | 29.3 | 26.7
39 | UUUGUCGGAGUAGGAUAUCAAAUAGAGGGUGUAUGAGAAGGACUUAGACAUGAGGAUCACCCAUGUGUGGGUCGCCUCGAUCUC |  |  | 6.88 | 10.9
40 | GGACAUUUACAGAAGGGCAAGUUAGAUAGUGAAUAUUUAGUUCUGACUUGCAGGAUAUGUUGAACAUGAGGAUCACCCAUGUCC | 14.4 | 10.6 |  | 
41 | UAAGUAUGUUGAGGAUAUUAUGUUUGGUGAGAUGACAUGAGGAUCACCCAUGUGUUAUCAGUUCUUAAGAAGGCAACAUACUUA | 25.7 | 17.8 |  | 
